{
  "source": "ChEMBL document CHEMBL5136969",
  "about": "“A niclosamide-tobramycin hybrid adjuvant potentiates cefiderocol against P. aeruginosa” (2021)",
  "assay_type_in_all_cases": "functional",
  "key": {"Pseudomonas aeruginosa": {"system": "Pseudomonas aeruginosa", "assay": "Antibacterial activity against Pseudomonas aeruginosa PAO1 assessed as reduction in bacterial growth after 18 hrs by microbroth dilution method", "summary_of_the_method": "(§1)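 CLSI broth microdilution. Overnight cultures were adjusted in saline to 0.5 McFarland, diluted 1:50 in Mueller-Hinton broth (MHB), and inoculated at about 5 × 10^5 CFU/mL. Agents were 2-fold serially diluted in MHB, mixed 1:1 with inoculum, and held at 37 °C for 18 h. MIC was the lowest concentration with no visible turbidity, confirmed at 590 nm.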"}, "Acinetobacter baumannii": {"system": "Acinetobacter baumannii", "assay": "Antibacterial activity against Acinetobacter baumannii ATCC 17978 assessed as reduction in bacterial growth after 18 hrs by microbroth dilution method", "summary_of_the_method": "(§2)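 CLSI microbroth dilution in MHB. Overnight cultures were adjusted to 0.5 McFarland in saline, diluted 1:50, and inoculated at about 5 × 10^5 CFU/mL. Agents were 2-fold serially diluted and incubated 18 h at 37 °C. MIC is the lowest concentration without visible turbidity, confirmed by absorbance at 590 nm. Medium with and without cells served as controls.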"}, "Escherichia coli": {"system": "Escherichia coli", "assay": "Antibacterial activity against Escherichia coli ATCC 25922 assessed as reduction in bacterial growth after 18 hrs by microbroth dilution method", "summary_of_the_method": "as §2"}, "Staphylococcus aureus [1]": {"system": "Staphylococcus aureus", "assay": "Antibacterial activity against Staphylococcus aureus ATCC 29213 assessed as reduction in bacterial growth after 18 hrs by microbroth dilution method", "summary_of_the_method": "as §1"}, "Staphylococcus aureus [2]": {"system": "Staphylococcus aureus", "assay": "Antibacterial activity against methicillin-resistant Staphylococcus aureus ATCC 33592 assessed as reduction in bacterial growth after 18 hrs by microbroth dilution method", "summary_of_the_method": "(§3)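 Broth microdilution per CLSI in Mueller-Hinton broth (MHB). Overnight cultures were adjusted to 0.5 McFarland in saline, diluted 1:50 in MHB, and added at about 5 × 10^5 CFU/mL final to equal volumes of 2-fold serial dilutions of agent. Incubation was 18 h at 37 °C. MIC was the lowest concentration with no visible turbidity, confirmed by absorbance at 590 nm.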"}, "[3]": {"system": "Staphylococcus epidermidis", "assay": "Antibacterial activity against methicillin-resistant Staphylococcus epidermidis 61589 assessed as reduction in bacterial growth after 18 hrs by microbroth dilution method", "summary_of_the_method": "as §3"}, "Enterococcus faecalis": {"system": "Enterococcus faecalis", "assay": "Antibacterial activity against Enterococcus faecalis ATCC 29212 assessed as reduction in bacterial growth after 18 hrs by microbroth dilution method", "summary_of_the_method": "as §2"}, "Enterococcus faecium": {"system": "Enterococcus faecium", "assay": "Antibacterial activity against Enterococcus faecium ATCC 27270 assessed as reduction in bacterial growth after 18 hrs by microbroth dilution method", "summary_of_the_method": "as §2"}},
  "data": [
    {"smiles": "O=C(Nc1ccc([N+](=O)[O-])cc1Cl)c1cc(Cl)ccc1O", "note": "[NICLOSAMIDE]", "values": [
      {"measurement": "MIC", "setting": "Pseudomonas aeruginosa", "result": "> 128", "unit": "µg/mL"},
      {"measurement": "MIC", "setting": "Acinetobacter baumannii", "result": "> 128", "unit": "µg/mL"},
      {"measurement": "MIC", "setting": "Escherichia coli", "result": "> 128", "unit": "µg/mL"},
      {"measurement": "MIC", "setting": "Staphylococcus aureus [1]", "result": 1, "unit": "µg/mL"},
      {"measurement": "MIC", "setting": "Staphylococcus aureus [2]", "result": 0.25, "unit": "µg/mL"},
      {"measurement": "MIC", "setting": "[3]", "result": 1, "unit": "µg/mL"},
      {"measurement": "MIC", "setting": "Enterococcus faecalis", "result": 2, "unit": "µg/mL"},
      {"measurement": "MIC", "setting": "Enterococcus faecium", "result": 2, "unit": "µg/mL"}
    ]},
    {"smiles": "NC[C@H]1O[C@H](O[C@H]2[C@H](O)[C@@H](O[C@H]3O[C@H](CO)[C@@H](O)[C@H](N)[C@H]3O)[C@H](N)C[C@@H]2N)[C@H](N)C[C@@H]1O", "note": "[TOBRAMYCIN]", "values": [
      {"measurement": "MIC", "setting": "Pseudomonas aeruginosa", "result": 0.5, "unit": "µg/mL"},
      {"measurement": "MIC", "setting": "Acinetobacter baumannii", "result": 0.5, "unit": "µg/mL"},
      {"measurement": "MIC", "setting": "Escherichia coli", "result": 2, "unit": "µg/mL"},
      {"measurement": "MIC", "setting": "Staphylococcus aureus [1]", "result": 0.5, "unit": "µg/mL"},
      {"measurement": "MIC", "setting": "Staphylococcus aureus [2]", "result": 2, "unit": "µg/mL"},
      {"measurement": "MIC", "setting": "[3]", "result": 8, "unit": "µg/mL"},
      {"measurement": "MIC", "setting": "Enterococcus faecalis", "result": 8, "unit": "µg/mL"},
      {"measurement": "MIC", "setting": "Enterococcus faecium", "result": 16, "unit": "µg/mL"}
    ]}
  ]
}
